A selection: hits, their analogues and other compounds. The true share with any hit is near 2.5%.
TRPC4 inh: blocks the mouse TRPC4 cation channel; 0.39% of 300,000 active; AID 2247; B-score at 10 µM; HEK293 TRPC4beta/mu-opioid, DAMGO-evoked Fluo4 calcium flux; stronger effect = lower value;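 active = B-score over 3 SD under the library average, no early fluorescence shift, positive overall ratio signal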
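Material: HEK293 cells with stable TRPC4beta plus mu-opioid receptor expression; probe or stimulus: DAMGO in two steps, submaximal then maximal; technique: Fluo4 calcium fluorescence by kinetic imaging, 5 s 1 Hz baseline; measure: integrated fluorescence ratio relative to baseline, converted to per-well B score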
Pemphigus Ab inh: blocks pemphigus antibody binding to human desmoglein-3 | 0.48% of 310,000 active | P32926 | DSG3-coupled beads, scFv-anti-DSG3-GFP binding, flow cytometry; stronger effect = lower value | binding (percent of control), % at 10 µM;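 active = binding more than 3 SD below its plate's average and above zero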;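 also: hits lower antibody fragment binding to DSG3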
TRPC4 PAM: TRPC4 (mouse) allosteric potentiation; Q9QUQ5; HEK293 TRPC4beta/mu-opioid, DAMGO EC20, Fluo-4 Ca2+ flux; stronger effect = higher value; B-score at 10 µM; 0.42% of 310,000 active; AID 2227;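 active = B-score of calcium response area above 5 SD of library B-scores, with initial fluorescence ratio within 5 SD of library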;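 also: B-score of integrated fluorescence ratio over time as area under calcium response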
TRPC6 activator: activators of mouse TRPC6 channel; B-score at 10 µM; HEK293-TRPC6 membrane potential dye fluorescence; stronger effect = higher value; Q61143; AID 2550; 0.13% of 310,000 active;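 active = B-score of the integrated fluorescence ratio above library mean plus 3 SD, and starting fluorescence ratio within library mean plus 5 SD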;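 also: higher score means more depolarization so channel activation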
Target sequence (Q61143 whole entry, looked up): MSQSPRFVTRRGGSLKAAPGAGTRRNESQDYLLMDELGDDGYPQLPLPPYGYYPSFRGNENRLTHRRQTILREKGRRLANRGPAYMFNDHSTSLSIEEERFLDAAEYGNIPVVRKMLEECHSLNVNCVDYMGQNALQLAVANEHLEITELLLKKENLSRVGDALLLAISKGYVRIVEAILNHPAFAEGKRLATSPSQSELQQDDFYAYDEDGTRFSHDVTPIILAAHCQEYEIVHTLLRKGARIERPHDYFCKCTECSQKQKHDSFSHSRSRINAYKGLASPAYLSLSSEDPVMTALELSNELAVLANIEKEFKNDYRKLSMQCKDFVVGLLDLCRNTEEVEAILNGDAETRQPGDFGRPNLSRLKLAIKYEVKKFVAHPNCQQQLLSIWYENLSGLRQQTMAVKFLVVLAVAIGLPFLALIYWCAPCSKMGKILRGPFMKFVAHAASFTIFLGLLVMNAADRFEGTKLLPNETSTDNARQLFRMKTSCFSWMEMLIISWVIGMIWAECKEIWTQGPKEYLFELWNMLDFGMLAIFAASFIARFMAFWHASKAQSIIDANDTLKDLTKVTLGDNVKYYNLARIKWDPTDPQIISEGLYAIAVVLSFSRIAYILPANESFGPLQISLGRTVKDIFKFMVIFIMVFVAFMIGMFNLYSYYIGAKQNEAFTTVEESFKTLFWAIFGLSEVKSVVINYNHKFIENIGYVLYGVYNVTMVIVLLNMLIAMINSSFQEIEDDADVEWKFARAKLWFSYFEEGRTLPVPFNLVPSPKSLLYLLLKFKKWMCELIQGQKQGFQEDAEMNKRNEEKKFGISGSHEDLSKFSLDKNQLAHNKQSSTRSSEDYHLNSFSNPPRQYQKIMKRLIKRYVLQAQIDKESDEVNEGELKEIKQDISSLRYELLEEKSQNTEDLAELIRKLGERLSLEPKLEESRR
TRPC4 agonist: TRPC4 (mouse) channel activation; HEK293 TRPC4beta/mu-opioid, Fluo4 calcium fluorescence; stronger effect = higher value; 0.49% of 310,000 active; B-score at 10 µM; Q9QUQ5;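 active = B-score above 5 SD of library B-scores, and initial fluorescence ratio not above library mean plus 5 SD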;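 also: positive B-score marks a calcium rise read as TRPC4 activation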
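Assay system – TRPC4beta and mu-opioid receptor HEK293 stable cells · Measured by – Fluo4 fluorescence, kinetic · Schedule – dye loading 45 min room temperature, 110 s kinetic read · Read-out – B-scored integrated calcium fluorescence ratio · Controls – buffer and maximal DAMGO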
TRPC6 inhibitor: mouse TRPC6 channel inhibition. B-score at 10 µM. 1.1% of 310,000 active. AID 2553. HEK293-TRPC6, membrane potential dye, ACh-evoked depolarization; stronger effect = lower value. Q61143;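 active = B-score under library mean minus 3 SD, initial fluorescence not abnormally high, positive integrated signal ratio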;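 also: B-score derived from integrated fluorescence ratio over the kinetic read; more negative B-score means stronger inhibition of depolarization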
TRPC4 spec 2: second check of whether TRPC6 inhibitors also affect mouse TRPC4; shares compounds with TRPC6 inhibitor; HEK293 TRPC4/MOR, membrane potential dye fluorescence; channel activated by saturating DAMGO dose; inhibition, % at 10 µM; 42% of 920 active; AID 2776;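 active = compounds whose fluorescence signal differed from control wells by over 3 SD, either direction, in both duplicate plates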
TRPC4 spec: selectivity of TRPC6 inhibitors: effect on mouse TRPC4. HEK293 TRPC4/mu-opioid, membrane potential fluorescence. 61% of 920 active. activity change, negative = inhibition, % at 10 µM. shares compounds with TRPC6 inhibitor. AID 2777;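 active = rise or fall in signal beyond 3 SD of buffer-only wells in both replicate plates, either sign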;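 also: integrated kinetic ratio of fluorescence range over baseline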
HEK293 MPD ctr 2-1: parental HEK293 nonspecific activity of TRPC6 inhibitors, second screen. shares compounds with TRPC6 inhibitor. parental HEK293 membrane potential dye fluorescence; maximal acetylcholine challenge after compound addition. signal change vs control, % at 10 µM. 31% of 920 active;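 active = membrane potential signal moving either way by over 3 SD of the maximum-effect control, in both duplicate plates, meaning non-specific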
HEK293 MPD ctr-1: counter-screen for TRPC6 inhibitors: effect in parental HEK293 cells. shares compounds with TRPC6 inhibitor. parental HEK293 membrane potential dye fluorescence. membrane potential signal change, % at 10 µM. 60% of 920 active;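 active = membrane potential signal shifting up or down by more than 3 SD of buffer-only wells, on both duplicate plates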
HEK293 MPD ctr-2: parental HEK293 nonspecific activity of TRPC6 modulators | membrane potential dye fluorescence | 51% of 2,400 active | shares compounds with TRPC6 inhibitor | AID 488924 | membrane potential signal change, % at 10 µM;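 active = membrane potential signal moves up or down beyond 5 SD from buffer-only wells, on both duplicate plates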
HEK293 MPD ctr 2-2: second counter-screen for TRPC6 modulators: effect in parental HEK293 cells | shares compounds with TRPC6 inhibitor | membrane potential dye fluorescence; after compound, maximal acetylcholine stimulation | inhibition, % at 10 µM | 14% of 2,400 active | AID 488926;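 active = membrane potential signal drops by more than 5 SD from the mean control signal, in both duplicate plates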;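 also: plate controls were acetylcholine ECmax control wells for no effect and buffer only wells for full effect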
TRPC4/MOR mod: mouse TRPC4 off-target activity of TRPC6 modulators; shares compounds with TRPC6 inhibitor; HEK293 TRPC4/mu-opioid, membrane potential fluorescence; percent change from control (negative = decrease, positive = increase), % at 10 µM; 69% of 2,400 active;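 active = membrane potential signal moved up or down beyond 5 SD of buffer control wells, in both duplicate plates, actives on both sides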;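 also: plate controls were assay buffer wells for no effect and DAMGO maximal-effect wells for full effect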
TRPC4 ctr inh 2: mouse TRPC4 off-target activity of TRPC6 modulators, second screen; 55% of 2,400 active; shares compounds with TRPC6 inhibitor; inhibition, % at 10 µM; HEK293 TRPC4/mu-opioid, membrane potential dye fluorescence; stimulated with maximal-effect DAMGO;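 active = drop in membrane potential signal beyond 5 SD of the control wells in both duplicate plates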;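 also: TRPC4 counter screen for TRPC6 hits run under conditions tuned for TRPC6 not TRPC4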
TRPC6 block conf: confirmation of mouse TRPC6 inhibitors; shares compounds with TRPC6 inhibitor; HEK293-TRPC6, membrane potential dye, ACh-evoked depolarization; inhibition, % at 10 µM; 43% of 3,300 active;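 active = fluorescence ratio falls more than 5 SD below the full-stimulation control mean, in both duplicate runs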;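 also: integrated fluorescence ratio of peak minus minimum over baseline after agonist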
TRPC6 act confirm: confirmation of mouse TRPC6 activators. shares compounds with TRPC6 inhibitor. HEK293-TRPC6 membrane potential dye fluorescence, FDSS. activation, % at 10 µM. 11% of 2,800 active. AID 488961;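 active = ratio signal rise beyond 5 SD above unstimulated control wells' mean, seen in both duplicate runs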;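 also: plate controls were buffer EC0 wells for no effect and acetylcholine ECmax response for full effect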
Numbers without * were called inactive; i = inactive; · = no result given; ! = not confirmed by another sample.

SMILES	TRPC4 inh	Pemphigus Ab inh	TRPC4 PAM	TRPC6 activator	TRPC4 agonist	TRPC6 inhibitor	HEK293 MPD ctr-2	HEK293 MPD ctr 2-2	TRPC4/MOR mod	TRPC4 ctr inh 2	TRPC6 block conf	TRPC6 act confirm	others
OCCn1c(-c2ccc(F)cc2)csc1=Nc1ccccc1	i	·	i	i	i	-7.5*	120%*	i	12%*	31%*	74%*	·
CCOc1ccc(N(C(C)C(=O)Nc2ccc(OC)cc2)S(C)(=O)=O)cc1 (configuration not stated)	i	103	i	i	i	-6.4*	i	i	i	i	i	i
Nc1c(C(=O)c2ccc(Cl)cc2)sc2nsc(SCCN3CCOCC3)c12	i	149	i	i	i	i	·	·	·	·	·	·
Cc1onc(-c2ccccc2)c1C(=O)NNC(=O)c1ccccc1	·	116	·	·	·	·	·	·	·	·	·	·
CC/C(=C/c1sc2ccccc2[n+]1CC)SC	i	121	i	i	i	i	·	·	·	·	·	·
Nc1[nH]nc2nc(NCc3ccccc3)c3c(c12)CCN(Cc1ccccc1)C3	i	93	i	i	i	-5.4*	i	i	-16%*	49%*	42%*	i
O=C(Nc1cccc(-n2cnnn2)c1)c1ccc(OC(F)(F)F)cc1	i	98	i	i	i	i	·	·	·	·	·	·
COc1ccc(C2C3=C(CC(C)(C)CC3=O)Oc3ncn(Cc4ccccc4)c(=N)c32)cc1 (configuration not stated)	i	101	i	i	i	-5.4*	146%*	i	22%*	69%*	54%*	·
CC(C)(C)C1CCc2c(sc3ncn(N)c(=N)c23)C1 (configuration not stated)	i	92	i	i	i	-6.5*	i	i	-16%*	67%*	46%*	i
CC[n+]1c(/C=C/Nc2ccccc2)sc2ccccc21	i	190	i	i	i	-8.5*	·	·	·	·	i	i	TRPC4 spec 2=76%*;TRPC4 spec=-20%*;HEK293 MPD ctr 2-1=i;HEK293 MPD ctr-1=-361%*
O=C(NCc1cccnc1)/C(=C/c1ccc([N+](=O)[O-])cc1)NC(=O)c1ccccc1	·	91	·	·	·	·	·	·	·	·	·	·
COc1ccccc1Nc1c2ccccc2nc2ccccc12	i	101	i	i	i	-6.7*	-182%*	i	-36%*	68%*	50%*	i
CN(C)CC#CCC(O)(c1ccccc1)C1CCCCC1 (configuration not stated)	i	105	i	i	i	-6.5*	i	105%*	20%*	36%*	78%*	i
CN(C)CCCN(C(=O)c1ccc(S(=O)(=O)N2CCc3ccccc3C2)cc1)c1nc2c(F)cccc2s1	i	119	i	i	i	i	·	·	·	·	·	·
CCN(CC)CC(=O)Nc1cccc2c1C(=O)c1ccccc1C2=O	i	104	i	i	i	i	·	·	·	·	·	·
CCN1CCN(S(=O)(=O)CC2(C)C3CCC2(C)C(=O)C3Br)CC1 (configuration not stated)	i	101	i	i	i	i	·	·	·	·	·	·
COc1cccc(SCc2noc(C(=O)NCCN(C)C)c2C(=O)NCCN(C)C)c1	i	103	i	i	i	i	·	·	·	·	·	·
Cc1ccc(NC(=O)CCCCCN2C(=O)[C@@H]3Cc4ccccc4CN3C2=O)cc1	i	100	i	i	i	i	·	·	·	·	·	·
Oc1[nH]c2ccc(Br)cc2c1N=NC(=S)NCC1CCCO1 (configuration not stated)	i	96	i	i	i	-8.8*	·	·	·	·	i	i	TRPC4 spec 2=i;TRPC4 spec=i;HEK293 MPD ctr 2-1=i;HEK293 MPD ctr-1=i
CC(OC(=O)CNC(=O)COc1ccccc1)C(=O)N(C)Cc1ccccc1 (configuration not stated)	i	110	i	i	i	i	·	·	·	·	·	·
C[C@H](CO)N1C[C@H](C)[C@@H](CN(C)C(=O)Nc2ccc3c(c2)OCO3)Oc2ccc(NC(=O)Nc3ccc4c(c3)OCO4)cc2C1=O	·	105	·	·	·	·	·	·	·	·	·	·
CCCCCOc1ccc(Br)cc1CSC(=N)N	i	106	i	i	i	-6.4*	135%*	i	24%*	76%*	i	·
C/C(N)=C(/C#N)C(=O)COC(=O)c1ccccc1Cc1ccccc1	i	102	i	i	i	-8.3*	·	·	·	·	i	i	TRPC4 spec 2=i;TRPC4 spec=-11%*;HEK293 MPD ctr 2-1=i;HEK293 MPD ctr-1=i
Cc1nc2c(o1)CCc1ccccc1C2N1CCN(C)CC1 (configuration not stated)	i	99	i	i	i	-9.4*	·	·	·	·	74%*	·	TRPC4 spec 2=i;TRPC4 spec=8.0%*;HEK293 MPD ctr 2-1=-14%*;HEK293 MPD ctr-1=11%*
NC(=O)CCn1c(C(=O)c2cc(Cl)c(N)c(Cl)c2)c2ccccc2[n+]1[O-]	i	98	i	i	i	i	·	·	·	·	·	·
CCCN(CCC)CC(O)Cn1cc(/C=C/C(=O)c2cccs2)c2ccccc21 (configuration not stated)	i	112	i	i	i	-11*	·	·	·	·	i	i	TRPC4 spec 2=24%*;TRPC4 spec=9.6%*;HEK293 MPD ctr 2-1=i;HEK293 MPD ctr-1=16%*
O=C(c1cccc(C(F)(F)F)c1)C1CCCN(Cc2cccn2-c2ccccn2)C1 (configuration not stated)	-5*	99	i	i	i	-7.5*	·	·	·	·	57%*	i	TRPC4 spec 2=35%*;TRPC4 spec=18%*;HEK293 MPD ctr 2-1=i;HEK293 MPD ctr-1=14%*
Cc1nnc(SCC(=O)NNC(=O)c2ccc(Br)cc2)n1C	i	105	i	i	i	i	·	·	·	·	·	·

Screening results as filed in PubChem BioAssay.
